In ChEMBL document CHEMBL1153450, “Ligustrazine derivatives. Part 3: Design, synthesis and evaluation of novel acylpiperazinyl derivatives as potential cerebrocardiac vascular agents” (Bioorg Med Chem, 2009):

Legend:
[1] = Antiplatelet activity in rabbit platelets assessed as inhibition of ADP-induced platelet aggregation at 200 uM by aggregometer; type: functional, Oryctolagus cuniculus; parameters: scale not given: the % may be the effect or the level left
Summary of the method: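 Rabbit blood anticoagulated with 3.8% trisodium citrate (0.3 ml per 2.7 ml blood). ADP and compound (200 µM) added in sequence, with blank and ADP-control cuvettes. Platelet-rich plasma from 270 g/5 min spin, platelet-poor plasma from 1000 g/10 min spin. Aggregation read on aggregometer and reported as mean aggregation rate A% (n = 6).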

[2] = system: ECV-304; assay: Protection against hydrogen peroxide-induced cell damage in human ECV304 cells treated 30 mins before hydrogen peroxide challenge measured after 6 hrs; type: functional, cell-based
Summary of the method: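 ECV-304 cells grown 24 h, then given fresh medium with compound at 12.5, 25, 50, 100 or 200 µM. After 0.5 h, 150 µM H2O2 added, then 6 h further incubation. Read-out is absorbance at 570 nm, mean ± SEM, n = 6. Proliferation rate = (OD compd − OD H2O2)/(OD control − OD H2O2) × 100%. EC50 derived by a pEC50 summation formula over proliferation rates.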

[3] = Half life in human; type: ADME, organism-based; conditions: in vivo

Row | half-life [3] [h] | SMILES | Activity [1] [%] | EC50 [2] [µM]
1 | – | Cc1nc(C)c(CN2CCN(C(=O)c3ccc(I)cc3)CC2)nc1C | 25.17 | 125
2 | – | Cc1nc(C)c(CN2CCN(C(=O)C(=O)c3ccccc3)CC2)nc1C | 26.11 | 304
3 | – | Cc1nc(C)c(CN2CCN(C(=O)c3ccccc3O)CC2)nc1C | 16.71 | 6.13
4 | – | Cc1nc(C)c(CN2CCN(S(=O)(=O)c3ccccc3)CC2)nc1C | 24.49 | 480
5 | – | Cc1ccc(S(=O)(=O)N2CCN(Cc3nc(C)c(C)nc3C)CC2)cc1 | 25.13 | –
6 | – | CCOC(=O)N1CCN(Cc2nc(C)c(C)nc2C)CC1 | 15.25 | 76.6
7 | – | COc1cc(C(=O)N2CCN(Cc3nc(C)c(C)nc3C)CC2)cc(OC)c1OC | 14.26 | 88.7
8 | – | COc1ccc(C(=O)N2CCN(Cc3nc(C)c(C)nc3C)CC2)cc1OC | 29.06 | 170
9 | – | Cc1nc(C)c(CN2CCN(C(=O)c3cc([N+](=O)[O-])cc([N+](=O)[O-])c3)CC2)nc1C | 15.67 | 179
10 | – | Cc1nc(C)c(CN2CCN(C(=O)CCc3ccccc3)CC2)nc1C | 13.29 | 150
11 | – | Cc1nc(C)c(CN2CCN(C(=O)Cc3ccccc3)CC2)nc1C | 25.59 | 189
12 | – | COc1cccc(/C=C/C(=O)N2CCN(Cc3nc(C)c(C)nc3C)CC2)c1OC | 8.78 | 340
13 | – | COc1cc(/C=C/C(=O)N2CCN(Cc3nc(C)c(C)nc3C)CC2)ccc1OC(C)=O | 5.84 | –
14 | – | Cc1nc(C)c(CN2CCN(C(=O)c3ccccc3)CC2)nc1C | 28.46 | 241
15 | – | Cc1nc(C)c(CN2CCN(C(=O)c3ccccc3Cl)CC2)nc1C | 27.24 | 161
16 | – | Cc1nc(C)c(CN2CCN(C(=O)c3cccc(Cl)c3)CC2)nc1C | 24.74 | 121
17 | – | Cc1nc(C)c(CN2CCN(C(=O)c3ccc(Cl)cc3)CC2)nc1C | 25.62 | 208

Row | half-life [3] [h] | SMILES | Activity [1] [%] | EC50 [2] [µM]
18 | – | Cc1nc(C)c(CN2CCN(C(=O)c3ccc(Cl)cc3Cl)CC2)nc1C | 16.08 | 249
19 | – | COc1ccc(OC)c(/C=C/C(=O)N2CCN(Cc3nc(C)c(C)nc3C)CC2)c1 | 9.78 | 376
20 | – | CC(=O)Oc1ccccc1C(=O)N1CCN(Cc2nc(C)c(C)nc2C)CC1 | 3.02 | 159
21 | – | Cc1nc(C)c(CN2CCN(C(=O)c3cccnc3)CC2)nc1C | 5.08 | 220
22 | – | Cc1nc(C)c(CN2CCN(C(=O)c3ccncc3)CC2)nc1C | 6.07 | 29.7
23 | – | Cc1nc(C)c(CN2CCN(C(=O)C(C)(C)Oc3ccc(Cl)cc3)CC2)nc1C | 13.68 | –
24 | – | Cc1nc(C)c(CN2CCN(S(C)(=O)=O)CC2)nc1C | 33.51 | 162
25 | – | Cc1nc(C)c(CN2CCN(C(=O)CCl)CC2)nc1C | 24.89 | 148
26 | – | Cc1nc(C)c(CN2CCN(C(=O)c3ccco3)CC2)nc1C | 21.76 | 37.6
27 | – | COc1ccc(C(=O)N2CCN(Cc3nc(C)c(C)nc3C)CC2)cc1 | 26.06 | 210
28 | – | Cc1nc(C)c(CN2CCN(C(=O)c3ccc([N+](=O)[O-])cc3)CC2)nc1C | 28.64 | 462
29 | – | COc1ccc(/C=C/C(=O)N2CCN(Cc3nc(C)c(C)nc3C)CC2)cc1OC | 6.13 | 282
30 | – | COc1ccccc1C(=O)N1CCN(Cc2nc(C)c(C)nc2C)CC1 | 24.27 | 249
31 | – | Cc1nc(C)c(CN2CCN(C(=O)/C=C/c3cccc([N+](=O)[O-])c3)CC2)nc1C | 13.07 | 422
32 | – | Cc1nc(C)c(CN2CCN(C(=O)c3ccccc3I)CC2)nc1C | 25.45 | 67.8
33 | – | Cc1nc(C)c(CN2CCN(C(=O)Cc3ccc([N+](=O)[O-])cc3)CC2)nc1C | 18.24 | 377
34 | 2.89 | Cc1nc(C)c(C)nc1C [LIGUSTRAZINE] | 7.86 | 154
